Experimental data taken from ChEMBL document CHEMBL3351780, “Novel hybrids of metronidazole and quinolones: synthesis, bioactive evaluation, cytotoxicity, preliminary antimicrobial mechanism and effect of metal ions on their transportation by human serum albumin” (Eur J Med Chem, 2014).
Converted amounts (≈) assume the structure as drawn.

Key:
Streptococcus pneumoniae = assay: Antibacterial activity against Streptococcus pneumoniae by two-fold serial dilution method; type: functional
How it was run: (§1)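 Standard two-fold serial dilution in 96-well microtest plates following NCCLS. Top dilutions printed as 32, 16, 8, 4, 2, 1, 0.5 ug/mL. Wells inoculated and held at 37 °C for 24 h. Growth judged visually and by spectrophotometer, in triplicate. MIC is the lowest concentration giving complete growth inhibition.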

Micrococcus luteus = assay: Antibacterial activity against Micrococcus luteus by two-fold serial dilution method; type: functional; how it was run: as §1
Staphylococcus aureus [1] = assay: Antibacterial activity against methicillin-resistant Staphylococcus aureus N315 by two-fold serial dilution method; type: functional
How it was run: (§2)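 MIC read as the lowest concentration giving complete growth inhibition. Two-fold serial dilutions were made in 96-well plates following NCCLS, giving a series down to 0.5 µg/mL (…32, 16, 8, 4, 2, 1, 0.5). Plates were inoculated and incubated at 37 °C for 24 h. A DMSO-with-inoculum control without drug was included. Growth was monitored visually and spectrophotometrically, in triplicate.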

Staphylococcus aureus [2] = assay: Antibacterial activity against Staphylococcus aureus ATCC 25923 by two-fold serial dilution method; type: functional; how it was run: as §1
Bacillus spizizenii = assay: Antibacterial activity against Bacillus subtilis ATCC 6633 by two-fold serial dilution method; type: functional; how it was run: as §1
Pseudomonas aeruginosa = assay: Antibacterial activity against Pseudomonas aeruginosa by two-fold serial dilution method; type: functional; how it was run: as §1
Escherichia coli = assay: Antibacterial activity against Escherichia coli DH52 by two-fold serial dilution method; type: functional; how it was run: as §1
Shigella dysenteriae = assay: Antibacterial activity against Shigella dysenteriae by two-fold serial dilution method; type: functional; how it was run: as §2
[3] = Antibacterial activity against Eberthella typhosa by two-fold serial dilution method; type: functional; how it was run: as §2
Cyberlindnera jadinii = assay: Antifungal activity against Candida utilis after 24 hrs by microbroth dilution method; type: functional; conditions: Williopsis jadinii
How it was run: (§3)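 Spore suspension prepared in sterile distilled water from one-day-old cultures on Sabouraud agar, final 1-5 x 10^3 spores/mL. Compounds were serially diluted in RPMI 1640 to give eleven dilutions. Incubation at 35 °C for 24 h. Growth read visually and spectrophotometrically, in triplicate. MIC is the lowest concentration with complete inhibition.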

Saccharomyces cerevisiae = assay: Antifungal activity against Saccharomyces cerevisiae after 24 hrs by microbroth dilution method; type: functional; how it was run: as §3
Candida albicans = assay: Antifungal activity against Candida albicans ATCC 76615 after 24 hrs by microbroth dilution method; type: functional; conditions: ATCC 76615, 24 h; how it was run: as §3
Pichia norvegensis = assay: Antifungal activity against Candida mycoderma after 24 hrs by microbroth dilution method; type: functional
[4] = Dissociation constant, pKa of the compound by UV-spectroscopy; type: physicochemical
How it was run: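 DMSO stock at 4.0 × 10^-3 mol/L added to 2 mL of buffer, then shaken 10 min at room temperature. Buffers were acetate (pH 4.0–5.0), MES (5.5–6.5), HEPES (7.0–8.0) and CHES (8.5–9.4), each from 500 mM stocks. Scans ran 210–400 nm and were normalized. Absolute differences from the acid spectrum were summed at 244 and 308 nm, plotted against pH and fitted to obtain pKa.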

[5] = Octanol-water partition co-efficient, log P of the compound by shake flask method; type: physicochemical
[6] = Aqueous solubility of the compound by UV-spectrophotometry; type: physicochemical
Aspergillus flavus = assay: Antifungal activity against Aspergillus flavus ATCC 96918 after 24 hrs by microbroth dilution method
[7] = Cytotoxicity against human A549 cells assessed as cell viability at 256 ug/ml after 24 hrs by CCK-8 assay; type: cell-based; conditions: read-out: Activity
How it was run: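 A549 cells were plated and allowed to attach for 24 h, then medium with the compound was added. The compound came from DMSO stocks diluted in medium to 8, 16, 32, 64, 128 and 256 µg/mL. Cells were kept at 37 °C in 5% CO2. Viability was read by CCK-8 absorbance at 450 nm against a drug-free control, three replicates.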

SMILES	MIC (Streptococcus pneumoniae) [µg/mL]	MIC (Micrococcus luteus) [µg/mL]	MIC (Staphylococcus aureus [1]) [µg/mL]	MIC (Staphylococcus aureus [2]) [µg/mL]	MIC (Bacillus spizizenii) [µg/mL]	MIC (Pseudomonas aeruginosa) [µg/mL]	MIC (Escherichia coli) [µg/mL]	MIC (Shigella dysenteriae) [µg/mL]	MIC [3] [µg/mL]	MIC (Cyberlindnera jadinii) [µg/mL]	MIC (Saccharomyces cerevisiae) [µg/mL]	MIC (Candida albicans) [µg/mL]	MIC (Pichia norvegensis) [µg/mL]	pKa [4]	logP [5]	solubility [6] [µg/mL]	MIC (Aspergillus flavus) [µg/mL]	viability at 24 h, 256 ug/ml [7] [%]
Cc1ncc([N+](=O)[O-])n1CC(O)Cn1cc(C(=O)O)c(=O)c2cc(F)ccc21 (centres undefined)	8 (≈ 20.5 µM)	2 (≈ 5.12 µM)	2 (≈ 5.12 µM)	8 (≈ 20.5 µM)	16 (≈ 41 µM)	4 (≈ 10.2 µM)	8 (≈ 20.5 µM)	1 (≈ 2.56 µM)	32 (≈ 82 µM)	512 (≈ 1310 µM)	64 (≈ 164 µM)	128 (≈ 328 µM)	256 (≈ 656 µM)	5.18	-0.13	380 (≈ 974 µM)	–	–
Cc1ncc([N+](=O)[O-])n1CC(O)Cn1cc(C(=O)O)c(=O)c2cc(F)cc(F)c21 (centres undefined)	16 (≈ 39.2 µM)	2 (≈ 4.9 µM)	2 (≈ 4.9 µM)	16 (≈ 39.2 µM)	4 (≈ 9.8 µM)	2 (≈ 4.9 µM)	4 (≈ 9.8 µM)	4 (≈ 9.8 µM)	16 (≈ 39.2 µM)	512 (≈ 1250 µM)	64 (≈ 157 µM)	32 (≈ 78.4 µM)	128 (≈ 313 µM)	5.33	-0.21	570 (≈ 1400 µM)	–	–
Cc1ncc([N+](=O)[O-])n1CC(O)Cn1cc(C(=O)O)c(=O)c2cccc(F)c21 (centres undefined)	32 (≈ 82 µM)	4 (≈ 10.2 µM)	4 (≈ 10.2 µM)	8 (≈ 20.5 µM)	16 (≈ 41 µM)	2 (≈ 5.12 µM)	4 (≈ 10.2 µM)	8 (≈ 20.5 µM)	4 (≈ 10.2 µM)	256 (≈ 656 µM)	64 (≈ 164 µM)	256 (≈ 656 µM)	512 (≈ 1310 µM)	5.12	-0.13	390 (≈ 999 µM)	–	–
Cc1ncc([N+](=O)[O-])n1CC(O)Cn1cc(C(=O)O)c(=O)c2cc(Cl)cc(Cl)c21 (centres undefined)	16 (≈ 36.3 µM)	16 (≈ 36.3 µM)	32 (≈ 72.5 µM)	16 (≈ 36.3 µM)	8 (≈ 18.1 µM)	8 (≈ 18.1 µM)	32 (≈ 72.5 µM)	16 (≈ 36.3 µM)	32 (≈ 72.5 µM)	256 (≈ 580 µM)	64 (≈ 145 µM)	128 (≈ 290 µM)	256 (≈ 580 µM)	5.26	0.22	350 (≈ 793 µM)	–	–
CCOC(=O)c1cn(CC2CO2)c2c(Cl)cc(Cl)cc2c1=O (racemic)	–	–	–	–	2 (≈ 5.84 µM)	–	–	–	2 (≈ 5.84 µM)	512 (≈ 1500 µM)	–	–	1 (≈ 2.92 µM)	–	–	–	512 (≈ 1500 µM)	–
Cc1ccc2c(c1)c(=O)c(C(=O)O)cn2CC(O)Cn1cnc([N+](=O)[O-])c1 (centres undefined)	32 (≈ 85.9 µM)	8 (≈ 21.5 µM)	8 (≈ 21.5 µM)	0.5 (≈ 1.34 µM)	1 (≈ 2.69 µM)	1 (≈ 2.69 µM)	16 (≈ 43 µM)	4 (≈ 10.7 µM)	4 (≈ 10.7 µM)	256 (≈ 688 µM)	4 (≈ 10.7 µM)	16 (≈ 43 µM)	64 (≈ 172 µM)	–	–	–	–	> 83
O=C(O)c1cn(CC(O)Cn2cnc([N+](=O)[O-])c2)c2ccc(F)cc2c1=O (centres undefined)	8 (≈ 21.3 µM)	16 (≈ 42.5 µM)	8 (≈ 21.3 µM)	16 (≈ 42.5 µM)	16 (≈ 42.5 µM)	8 (≈ 21.3 µM)	8 (≈ 21.3 µM)	8 (≈ 21.3 µM)	8 (≈ 21.3 µM)	128 (≈ 340 µM)	64 (≈ 170 µM)	64 (≈ 170 µM)	256 (≈ 680 µM)	–	–	–	–	–
O=C(O)c1cn(CC(O)Cn2cnc([N+](=O)[O-])c2)c2cc(Cl)c(F)cc2c1=O (centres undefined)	16 (≈ 39 µM)	8 (≈ 19.5 µM)	8 (≈ 19.5 µM)	16 (≈ 39 µM)	8 (≈ 19.5 µM)	4 (≈ 9.74 µM)	32 (≈ 77.9 µM)	16 (≈ 39 µM)	2 (≈ 4.87 µM)	256 (≈ 623 µM)	64 (≈ 156 µM)	128 (≈ 312 µM)	128 (≈ 312 µM)	–	–	–	–	–
